Screening data: PubChem BioAssay, Johns Hopkins Ion Channel Center
Shown are actives, neighbours in structure and some others; about 3.7% of the full set was active somewhere.
KCNK9 block: KCNK9 potassium channel inhibitors, primary screen, HEK293 cells, thallium flux. B-score at 10 µM. Potassium channel subfamily K member 9 (Homo sapiens), Q9NPC2. hit rate 1.2% among 310,000. AID 488922, 2010. FluxOR thallium flux fluorescence; hits give low values;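 active = ratio B-score over 3 SD below the library mean, with starting fluorescence within 5 SD of its mean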;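 also: negative B-score means less thallium flux so channel inhibition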
KCNQ1 pot: potentiators or activators of KCNQ1 channel, primary screen, cell-based, thallium flux, high-throughput; B-score at 10 µM; Potassium voltage-gated channel subfamily KQT member 1 (Homo sapiens), P51787; hit rate 0.35% among 310,000; CHO-K1 KCNQ1, thallium flux FluxOR fluorescence; hits give high values; AID 2648, 2010;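 active = fluorescence ratio B-score, a plate-corrected score, at least three library SD, with initial intensity B-score within 5 SD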
Target sequence (P51787 whole entry, looked up): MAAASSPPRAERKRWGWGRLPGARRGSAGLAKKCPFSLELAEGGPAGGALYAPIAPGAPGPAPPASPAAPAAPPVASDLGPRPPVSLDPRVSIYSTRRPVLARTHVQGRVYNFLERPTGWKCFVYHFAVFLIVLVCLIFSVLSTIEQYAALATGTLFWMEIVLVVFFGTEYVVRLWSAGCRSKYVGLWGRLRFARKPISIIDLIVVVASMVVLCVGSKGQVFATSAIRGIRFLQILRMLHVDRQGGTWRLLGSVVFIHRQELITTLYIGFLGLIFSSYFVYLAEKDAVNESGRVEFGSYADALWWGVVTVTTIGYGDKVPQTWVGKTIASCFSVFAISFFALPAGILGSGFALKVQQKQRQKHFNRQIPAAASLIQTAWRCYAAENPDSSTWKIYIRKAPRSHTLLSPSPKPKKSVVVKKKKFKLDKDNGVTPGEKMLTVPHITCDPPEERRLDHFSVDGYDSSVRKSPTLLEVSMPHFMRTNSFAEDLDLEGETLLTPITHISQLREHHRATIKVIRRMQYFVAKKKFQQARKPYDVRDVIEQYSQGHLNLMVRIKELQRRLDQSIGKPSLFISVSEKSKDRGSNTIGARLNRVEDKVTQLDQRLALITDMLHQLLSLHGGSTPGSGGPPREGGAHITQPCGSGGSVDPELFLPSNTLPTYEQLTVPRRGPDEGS
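Assay system: stable KCNQ1 CHO-K1 line; medium: assay buffer, equal DMSO in all wells; timing: 90 min dye loading and 20 min compound exposure, both at room temperature; technique: kinetic FluxOR thallium fluorescence, 10-s 1-Hz baseline, 110-s post-stimulus read; read-out basis: B score of baseline-normalized fluorescence ratio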
hERG protect: hERG rescue from dofetilide block, primary screen, cell-based, CHO-hERG, FluxOR thallium flux, dofetilide IC70; Voltage-gated inwardly rectifying potassium channel KCNH2 (Homo sapiens), Q12809; dofetilide IC70 present; activation (rescue from dofetilide block), less the hit threshold, % at 10 µM; hit rate 0.51% among 310,000; AID 1511, 2009;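 active = activation above the mean of controls blocked by dofetilide plus 5 SD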;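 also: thallium influx through hERG after potassium depolarization seen as dye fluorescence rise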
Kir21 block: inhibitors of mouse Kir2.1 inward-rectifier potassium channel. HEK293-Kir2.1, FluxOR thallium flux fluorescence; hits give low values. B-score at 10 µM. hit rate 0.85% among 310,000. AID 1672, 2009;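 active = fluorescence ratio B-score at or below minus 3 SD of library scores, with starting-brightness B-score within 2 SD, cut at about -4.2 in these data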;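 also: channel flux triggered by added potassium and thallium sulfate stimulus; B-score of peak minus minimum fluorescence over baseline after thallium stimulus; more negative B-score means stronger Kir2.1 block with less thallium influx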
KCNQ1 inh: inhibitors of human KCNQ1 channel, primary screen, cell-based, thallium flux, high-throughput | B-score at 10 µM | Potassium voltage-gated channel subfamily KQT member 1 (Homo sapiens), P51787 | CHO-K1 KCNQ1, FluxOR thallium flux fluorescence; hits give high values | hit rate 1.3% among 310,000 | AID 2642, 2010;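 active = compounds whose thallium flux B-score, printed positive for inhibition, exceeds three library SD while starting fluorescence stays within three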;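 also: channel opened by potassium depolarization with thallium stimulus after 20 min compound exposure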
KCNK3 block: human KCNK3 channel inhibitors, primary screen, CHO cells, FluxOR thallium flux, B-score. FluxOR fluorescence; hits give low values. hit rate 0.84% among 340,000. AID 602410, 2012. Potassium channel subfamily K member 3 (Homo sapiens), O14649. B-score at 10 µM;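 active = B-score under library mean minus 4 SD, starting fluorescence ratio at most library mean plus 5 SD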;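 also: more negative B-score means stronger inhibition of thallium flux through KCNK3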
KCNK3 confirm: retest of human KCNK3 channel inhibitors, confirmation, CHO cells, FluxOR thallium flux, triplicate. AID 651638, 2012. shares compounds with KCNK3 block. FluxOR fluorescence; 0% buffer, 100% carvedilol maximal block. hit rate 99% among 2,400. ratio percent of control, % at 10 µM;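 active = ratio percent of control, averaged over triplicates, above buffer control mean plus 5 SD, cut at about 64% in these data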;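 also: ratio is the fluorescence rise from min to max over baseline after thallium stimulus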
KCNK3 noninduced: thallium flux inhibition in non-induced cells, primary screen, counter-screen for KCNK3 inhibitor project, cell-based, non-induced KCNK3 line, FluxOR thallium, triplicate | hit rate 40% among 2,400 | shares compounds with KCNK3 block | AID 651747, 2012 | thallium flux ratio (lower = more inhibition) at 10 µM | non-induced KCNK3 parental cells; hits give low values;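 active = thallium flux ratio, averaged over three wells, more than 5 SD below the buffer control mean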;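 also: host cells are CHO cells without KCNK3 induction; ratio is peak minus trough fluorescence over baseline then normalized to buffer controls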
* hit, by the source's call.

For N#C/C(=C\c1c(N2CCN(Cc3ccccc3)CC2)nc2ccccn2c1=O)S(=O)(=O)c1ccccc1 the results were KCNK9 block inactive, KCNQ1 pot inactive, hERG protect -9.9, Kir21 block -0.17, KCNQ1 inh inactive, KCNK3 block -8.96*, KCNK3 confirm 103.0* and KCNK3 noninduced inactive.
Screening Cc1nn(-c2ccc3ccccc3c2)c(=O)c2ccccc12 returned KCNK9 block inactive, KCNQ1 pot inactive, hERG protect -10.4, Kir21 block -0.21, KCNQ1 inh inactive, KCNK3 block -8.93*, KCNK3 confirm 91.7* and KCNK3 noninduced inactive.
Screening CC(C)NC(=O)c1onc(CSc2ccc(F)cc2)c1C(=O)NC(C)C returned KCNK9 block inactive, KCNQ1 pot inactive, hERG protect -10.3, Kir21 block 0.15, KCNQ1 inh inactive and KCNK3 block inactive.
For OC(COC(c1ccccc1)c1ccccc1)CN1CCc2ccccc2C1 (centres undefined) the results were KCNK9 block inactive, KCNQ1 pot inactive, hERG protect -6.6, Kir21 block -3.67, KCNQ1 inh inactive and KCNK3 block inactive.
Screening CCOc1c(Cl)cc(CNCC(C)C)cc1OC returned KCNK9 block inactive, KCNQ1 pot inactive, hERG protect -2.2, Kir21 block 1.45, KCNQ1 inh inactive and KCNK3 block inactive.
`CC(C)CC1(C)NC(=O)N(CC(=O)Nc2ccccc2Br)C1=O` (centres undefined) gave KCNK3 block inactive.
For CCOC(=O)c1sc2nc(CC(=O)OC)nc(N(C)CCc3ccccn3)c2c1C the results were KCNK9 block inactive, KCNQ1 pot inactive, hERG protect -10.3, Kir21 block 0.18, KCNQ1 inh inactive, KCNK3 block -10.2*, KCNK3 confirm 109.0* and KCNK3 noninduced inactive.
Screening CCOC(=O)C1CCN(C(=O)Nc2cc(Cl)cc(Cl)c2)CC1 returned KCNK9 block inactive, KCNQ1 pot inactive, hERG protect -3.2, Kir21 block -0.91, KCNQ1 inh inactive, KCNK3 block -9.93*, KCNK3 confirm 110.7* and KCNK3 noninduced inactive.
Screening O=S(=O)(c1cc(Cl)ccc1Cl)N1CCCCC1 returned KCNK9 block inactive, KCNQ1 pot inactive, hERG protect -15.6, Kir21 block -0.24, KCNQ1 inh inactive and KCNK3 block inactive.
`Cc1ccc(S(=O)(=O)N[C@@H](C)C(=O)N2CCC(C(=O)N[C@@H](Cc3ccccc3)C(=O)O)CC2)cc1` gave KCNK9 block inactive, KCNQ1 pot inactive, hERG protect -7.1, Kir21 block 0.01, KCNQ1 inh inactive and KCNK3 block inactive.
`CCCn1nc(C(=O)Nc2cc(OCC)c(N3CCOCC3)cc2OCC)c2ccccc2c1=O` gave KCNK3 block inactive.
For COc1ccc(C2c3ccc(O)cc3Oc3ncn(Cc4ccccc4)c(=N)c32)cc1OC (centres undefined) the results were KCNK9 block inactive, KCNQ1 pot inactive, hERG protect -13.9, Kir21 block 0.27, KCNQ1 inh inactive, KCNK3 block -8.9*, KCNK3 confirm 75.0* and KCNK3 noninduced inactive.
COC(=O)C(C)n1nc(C)n(-c2ccc(C)cc2)c1=O (centres undefined) was read as KCNK9 block inactive, KCNQ1 pot inactive, hERG protect -10.6, Kir21 block 0.93, KCNQ1 inh inactive and KCNK3 block inactive.
